Columns and labels:
[1] = molecular target: Protein kinase C epsilon type (Homo sapiens) (UniProt Q02156); assay: Inhibition of PKCepsilon assessed as enzyme residual activity at 10 uM relative to untreated control
Summary of the method: (§1)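 Residual kinase activity at 10 μM compound, determined by a commercial kinase profiling service (Millipore) across 15 kinases of different classes. Each compound tested in duplicate.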

[2] = molecular target: Protein kinase C gamma type (Homo sapiens) (UniProt P05129); assay: Inhibition of PKCgamma assessed as enzyme residual activity at 10 uM relative to untreated control; summary of the method: as §1
[3] = molecular target: Hepatocyte growth factor receptor (Homo sapiens) (UniProt P08581); assay: Inhibition of MET assessed as enzyme residual activity at 10 uM relative to untreated control; summary of the method: as §1
Hepatocyte growth factor receptor (Homo sapiens), sequence (P08581 whole entry): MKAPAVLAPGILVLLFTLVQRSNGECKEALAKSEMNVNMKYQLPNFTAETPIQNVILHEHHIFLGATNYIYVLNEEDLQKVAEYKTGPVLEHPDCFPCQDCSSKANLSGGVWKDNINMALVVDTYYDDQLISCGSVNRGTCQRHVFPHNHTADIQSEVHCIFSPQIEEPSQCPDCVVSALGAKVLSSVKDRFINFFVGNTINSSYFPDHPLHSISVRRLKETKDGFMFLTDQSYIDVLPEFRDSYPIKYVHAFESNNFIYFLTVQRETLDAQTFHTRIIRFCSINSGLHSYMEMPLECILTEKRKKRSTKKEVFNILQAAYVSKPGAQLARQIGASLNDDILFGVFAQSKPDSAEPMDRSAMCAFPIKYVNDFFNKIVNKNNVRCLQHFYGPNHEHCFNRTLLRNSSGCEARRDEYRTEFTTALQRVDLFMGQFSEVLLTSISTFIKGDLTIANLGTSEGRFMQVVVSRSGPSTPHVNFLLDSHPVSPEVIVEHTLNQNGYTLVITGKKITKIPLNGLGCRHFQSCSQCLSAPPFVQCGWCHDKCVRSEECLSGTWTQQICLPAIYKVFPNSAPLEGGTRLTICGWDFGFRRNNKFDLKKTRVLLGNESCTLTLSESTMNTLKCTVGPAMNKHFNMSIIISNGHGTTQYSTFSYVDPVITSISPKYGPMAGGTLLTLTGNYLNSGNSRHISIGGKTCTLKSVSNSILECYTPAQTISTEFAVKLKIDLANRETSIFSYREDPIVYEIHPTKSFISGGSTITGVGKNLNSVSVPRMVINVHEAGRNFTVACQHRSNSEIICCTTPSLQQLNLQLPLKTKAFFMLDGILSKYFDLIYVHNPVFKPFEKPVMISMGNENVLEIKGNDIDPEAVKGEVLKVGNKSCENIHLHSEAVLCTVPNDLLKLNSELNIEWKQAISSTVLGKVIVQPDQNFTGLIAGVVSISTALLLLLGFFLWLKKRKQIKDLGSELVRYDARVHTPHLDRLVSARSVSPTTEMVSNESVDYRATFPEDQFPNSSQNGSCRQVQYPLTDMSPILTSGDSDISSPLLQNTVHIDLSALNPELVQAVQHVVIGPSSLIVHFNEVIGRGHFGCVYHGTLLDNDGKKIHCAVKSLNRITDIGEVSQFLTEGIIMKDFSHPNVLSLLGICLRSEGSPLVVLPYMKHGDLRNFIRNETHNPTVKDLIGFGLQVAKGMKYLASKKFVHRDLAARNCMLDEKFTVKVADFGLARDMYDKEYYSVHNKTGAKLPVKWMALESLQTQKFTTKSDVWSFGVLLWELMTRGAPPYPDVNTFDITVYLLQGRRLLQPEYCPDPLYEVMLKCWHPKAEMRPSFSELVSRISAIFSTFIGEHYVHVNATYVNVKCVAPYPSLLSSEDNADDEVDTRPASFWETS

[4] = molecular target: Vascular endothelial growth factor receptor 2 (Homo sapiens, UniProt P35968); assay: Inhibition of VEGFR2 assessed as enzyme residual activity at 10 uM relative to untreated control; summary of the method: as §1
[5] = molecular target: Epidermal growth factor receptor (Homo sapiens) (UniProt P00533); assay: Inhibition of EGFR assessed as enzyme residual activity at 10 uM relative to untreated control; summary of the method: as §1
Epidermal growth factor receptor (Homo sapiens), sequence (P00533 whole entry): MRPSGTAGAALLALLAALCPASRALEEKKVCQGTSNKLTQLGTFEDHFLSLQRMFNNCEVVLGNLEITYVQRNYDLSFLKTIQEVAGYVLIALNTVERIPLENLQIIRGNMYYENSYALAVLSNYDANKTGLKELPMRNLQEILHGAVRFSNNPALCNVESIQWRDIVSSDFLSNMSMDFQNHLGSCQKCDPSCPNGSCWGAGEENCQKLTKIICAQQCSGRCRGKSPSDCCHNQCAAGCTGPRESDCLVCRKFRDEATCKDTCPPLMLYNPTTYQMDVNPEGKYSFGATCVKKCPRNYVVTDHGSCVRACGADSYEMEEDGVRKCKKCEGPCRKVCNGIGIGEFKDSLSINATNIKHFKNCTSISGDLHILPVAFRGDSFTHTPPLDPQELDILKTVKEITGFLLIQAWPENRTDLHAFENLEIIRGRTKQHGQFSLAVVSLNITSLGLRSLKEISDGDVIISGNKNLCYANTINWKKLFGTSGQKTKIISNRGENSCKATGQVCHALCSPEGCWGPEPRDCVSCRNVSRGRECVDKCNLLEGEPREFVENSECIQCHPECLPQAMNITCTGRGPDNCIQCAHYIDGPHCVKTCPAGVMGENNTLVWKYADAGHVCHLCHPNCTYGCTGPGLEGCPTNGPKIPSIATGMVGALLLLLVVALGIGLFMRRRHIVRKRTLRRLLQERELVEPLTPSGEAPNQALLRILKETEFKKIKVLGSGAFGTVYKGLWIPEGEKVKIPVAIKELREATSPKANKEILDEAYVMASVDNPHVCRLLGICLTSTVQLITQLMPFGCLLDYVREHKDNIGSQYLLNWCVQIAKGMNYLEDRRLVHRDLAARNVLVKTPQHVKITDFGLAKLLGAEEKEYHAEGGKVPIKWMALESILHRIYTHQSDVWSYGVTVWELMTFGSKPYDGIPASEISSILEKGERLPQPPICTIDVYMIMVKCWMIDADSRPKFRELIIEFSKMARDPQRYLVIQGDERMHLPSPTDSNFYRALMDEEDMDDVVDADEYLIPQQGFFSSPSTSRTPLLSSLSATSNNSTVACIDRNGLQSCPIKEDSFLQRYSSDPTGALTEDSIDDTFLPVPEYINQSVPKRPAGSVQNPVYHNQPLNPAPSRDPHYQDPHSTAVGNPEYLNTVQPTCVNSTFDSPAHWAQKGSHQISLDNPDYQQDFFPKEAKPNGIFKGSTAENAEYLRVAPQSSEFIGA

[6] = molecular target: RAF proto-oncogene serine/threonine-protein kinase (Homo sapiens) (UniProt P04049); assay: Inhibition of c-RAF assessed as enzyme residual activity at 10 uM relative to untreated control; summary of the method: as §1
RAF proto-oncogene serine/threonine-protein kinase (Homo sapiens), sequence (P04049 whole entry): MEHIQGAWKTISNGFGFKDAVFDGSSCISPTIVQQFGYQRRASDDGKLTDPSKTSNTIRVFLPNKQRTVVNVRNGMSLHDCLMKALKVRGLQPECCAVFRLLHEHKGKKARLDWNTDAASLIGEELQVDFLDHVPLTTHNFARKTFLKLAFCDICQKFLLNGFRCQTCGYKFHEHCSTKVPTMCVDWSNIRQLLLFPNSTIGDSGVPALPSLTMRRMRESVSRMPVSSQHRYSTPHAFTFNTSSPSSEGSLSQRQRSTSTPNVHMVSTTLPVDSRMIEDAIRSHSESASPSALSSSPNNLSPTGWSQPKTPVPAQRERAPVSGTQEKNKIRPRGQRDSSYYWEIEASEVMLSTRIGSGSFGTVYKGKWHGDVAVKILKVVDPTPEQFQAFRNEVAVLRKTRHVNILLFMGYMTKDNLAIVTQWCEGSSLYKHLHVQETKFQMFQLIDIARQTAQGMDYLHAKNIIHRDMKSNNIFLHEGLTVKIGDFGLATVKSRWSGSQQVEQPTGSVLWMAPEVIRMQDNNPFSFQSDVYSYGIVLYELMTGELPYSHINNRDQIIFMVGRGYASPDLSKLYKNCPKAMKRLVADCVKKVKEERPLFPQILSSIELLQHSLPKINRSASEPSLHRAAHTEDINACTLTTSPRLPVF

MKN-45 [7] = assay: Induction of apoptosis in human MKN45 assessed as accumulation at subG1 phase at 5 uM incubated for 7 days by flow cytometry (reference value: 10.9 +/- 3.2%); type: functional
MKN-45 [8] = assay: Induction of apoptosis in human MKN45 assessed as accumulation at subG1 phase at 1 uM incubated for 7 days by flow cytometry (reference value: 10.9 +/- 3.2%); type: functional
HUVEC = assay: Induction of apoptosis in human HUVEC assessed as accumulation at subG1 phase at 2.6 uM incubated for 4 days by flow cytometry (reference value: 15.4 +/- 1.5%); type: functional
MOLM-14 [9] = assay: Cytotoxic activity against human MOLM14 cells assessed as cell viability at 10 uM incubated for 3 days by MTT assay; type: functional; settings: MOLM-14, 72 h, read-out: Activity
Summary of the method: (§2)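 MTT viability: exponentially growing cells, 10 000 viable cells/well in RPMI plated overnight, then exposed to test compounds for 3 days (HT-29, Molm-14) or 5 days (Mkn-45) at 37 °C, 5% CO2. MTT added for 4 h, then SDS/HCl solubilization overnight and absorbance read at 562 nm. Viability is expressed relative to untreated cells (100%). Triplicate.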

MOLM-14 [10] = assay: Cytotoxic activity against human MOLM14 cells assessed as cell viability at 0.5 uM incubated for 3 days by MTT assay; type: functional; settings: MOLM-14, 72 h, read-out: Activity; summary of the method: as §2
MKN-45 [11] = assay: Cytotoxic activity against human MKN45 cells assessed as cell viability at 50 uM incubated for 5 days by MTT assay; type: functional; settings: MKN-45, 120 h, read-out: Activity; summary of the method: as §2
MKN-45 [12] = assay: Cytotoxic activity against human MKN45 cells assessed as cell viability at 10 uM incubated for 5 days by MTT assay; type: functional; settings: MKN-45, 120 h, read-out: Activity; summary of the method: as §2

Protein kinase C epsilon type (Homo sapiens), sequence (Q02156 whole entry): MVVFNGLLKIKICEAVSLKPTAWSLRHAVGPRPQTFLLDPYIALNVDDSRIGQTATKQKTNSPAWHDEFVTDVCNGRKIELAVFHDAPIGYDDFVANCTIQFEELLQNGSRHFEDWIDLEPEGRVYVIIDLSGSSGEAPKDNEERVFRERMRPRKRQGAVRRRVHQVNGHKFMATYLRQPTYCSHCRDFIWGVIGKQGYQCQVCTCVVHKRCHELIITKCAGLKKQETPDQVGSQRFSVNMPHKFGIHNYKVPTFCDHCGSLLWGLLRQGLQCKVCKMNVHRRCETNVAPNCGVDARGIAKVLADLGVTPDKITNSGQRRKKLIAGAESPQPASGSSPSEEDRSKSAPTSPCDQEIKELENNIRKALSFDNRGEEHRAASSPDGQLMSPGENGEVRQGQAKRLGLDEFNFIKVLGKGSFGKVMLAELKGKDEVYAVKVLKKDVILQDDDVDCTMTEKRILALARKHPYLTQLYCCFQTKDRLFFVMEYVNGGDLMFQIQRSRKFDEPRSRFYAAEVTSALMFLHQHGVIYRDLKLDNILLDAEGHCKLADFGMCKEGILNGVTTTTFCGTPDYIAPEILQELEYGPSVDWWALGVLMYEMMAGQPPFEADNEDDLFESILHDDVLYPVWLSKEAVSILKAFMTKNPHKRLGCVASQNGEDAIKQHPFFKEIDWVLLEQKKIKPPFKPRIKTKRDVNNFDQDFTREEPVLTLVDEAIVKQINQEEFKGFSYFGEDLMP

Q: Which Activity [1] does the source give for `COc1cc(C2=C(c3c[nH]c4cnccc34)C(=O)NC2=O)cc(OC)c1OC` here?
A: 75%

Q: And the Activity [2]?
A: 83%

Q: What about the Activity [3] of the same compound?
A: 83%

Q: And the Activity [4]?
A: 1%

Q: What about the Activity [5] of the same compound?
A: 111%

Q: What about the Activity [6] of the same compound?
A: 117%

Q: What about the Activity (MKN-45 [7]) of the same compound?
A: 15.8%

Q: What about the Activity (MKN-45 [8]) of the same compound?
A: 12.8%

Q: What about the Activity (HUVEC) of the same compound?
A: 66.3%

Q: What about the viability at 10 µM (MOLM-14 [9]) of the same compound?
A: 9.35%

Q: And the viability at 0.5 µM (MOLM-14 [10])?
A: 73.4%

Q: And the viability at 50 µM (MKN-45 [11])?
A: 68.6%

Q: And the viability at 10 µM (MKN-45 [12])?
A: 108%
